# Source: PubChem BioAssay
# This is a sample that favours compounds with a hit; in the whole collection about 3% have one here.
# SR-BI DiI inh = inhibitors of SR-BI mediated HDL lipid uptake, primary screen, ldlA[mSR-BI] cells, fluorescence, single point. Scavenger receptor class B member 1 (Mus musculus), Q61009. ldlA[mSR-BI] CHO cells, DiI-HDL uptake fluorescence, 3 h. inhibition, % at 12.5 µM. 320,000 tested, 0.96% active. AID 488896, 2010;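 active = mean replicate inhibition of at least 70% and a set share of replicates each scoring 70 or more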;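 also: 0% = median of neutral control wells and 100% = median of positive control wells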
# Kir21 block = inhibitors of mouse Kir2.1 inward-rectifier potassium channel; AID 1672, 2009; Inward rectifier potassium channel 2 (Mus musculus), P35561; 310,000 tested, 0.85% active; B-score at 10 µM; HEK293-Kir2.1, FluxOR thallium flux fluorescence; hits give low values;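 active = fluorescence ratio B-score at or below minus 3 SD of library scores, with starting-brightness B-score within 2 SD, cut at about -4.2 in these data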;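 also: channel flux triggered by added potassium and thallium sulfate stimulus; B-score of peak minus minimum fluorescence over baseline after thallium stimulus; more negative B-score means stronger Kir2.1 block with less thallium influx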
# Target sequence (P35561 whole entry, looked up): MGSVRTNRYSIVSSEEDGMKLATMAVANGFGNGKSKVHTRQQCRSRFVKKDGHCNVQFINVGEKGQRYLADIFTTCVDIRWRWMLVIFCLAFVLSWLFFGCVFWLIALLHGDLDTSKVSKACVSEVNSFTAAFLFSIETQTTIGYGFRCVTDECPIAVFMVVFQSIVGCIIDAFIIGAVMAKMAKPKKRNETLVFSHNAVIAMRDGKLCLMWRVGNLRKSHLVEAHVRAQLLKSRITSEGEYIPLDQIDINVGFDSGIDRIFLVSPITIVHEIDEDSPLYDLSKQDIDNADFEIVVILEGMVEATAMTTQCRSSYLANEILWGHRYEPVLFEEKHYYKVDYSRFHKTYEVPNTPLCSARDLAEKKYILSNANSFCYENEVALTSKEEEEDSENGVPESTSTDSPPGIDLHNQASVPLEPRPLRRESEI
# TMEM16A inh = TMEM16A chloride channel inhibitors, primary screen, cell-based, HTS. AID 588511, 2011. normalized B-score (activity score, 25-100; higher = stronger inhibition) at 10 µM. 310,000 tested, 1.2% active. Anoctamin-1 (Mus musculus), Q8BHY3. HEK293 TMEM16A/YFP iodide influx fluorescence, ionomycin;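 active = ratio plate-corrected score three or more library SD toward inhibition, starting fluorescence score within five deviations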;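 also: score derived from kinetic fluorescence span divided by baseline fluorescence per well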
# TMEM16A act = TMEM16A chloride channel activators or potentiators, primary screen, cell-based, HTS; HEK293 TMEM16A/YFP-H148Q/I152L, iodide quench fluorescence; hits give low values; B-score at 10 µM; 340,000 tested, 0.3% active; Anoctamin-1 (Mus musculus), Q8BHY3;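 active = fluorescence-ratio B-score plate-corrected deviation score at least 3 library SD below zero, with starting fluorescence score within 5 deviations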;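 also: channel opened by trigger with iodide after compound preincubation; score built on the fluorescence ratio of max minus min over baseline; more negative score means more quench and so TMEM16A activation or potentiation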
# SR-BI uptake up = activators of SR-BI mediated DiI-HDL uptake, primary screen, ldlA[mSR-BI] CHO cells, DiI fluorescence; 320,000 tested, 0.096% active; 3 h; 100 = double the neutral-control signal; activation, % at 12.5 µM;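 active = mean replicate activation of at least 60% and every replicate at or above 60%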;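 also: 0% = median plate neutral-control signal and 100% = twice that signal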
#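 Test system: SR-BI-overexpressing, LDLR-lacking CHO cells; Medium: Ham's F12 with 0.5% BSA, HEPES 25 mM, pH 7.4; Schedule: 3 h, 37 °C; Technique: bottom-read fluorescence, 550/595 nm.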
# FID counter = compounds displacing fluorescent DNA intercalator, primary screen, artefact control for HCV NS3 helicase inhibitor project, biochemical, FID fluorescence; DNA fluorescent intercalator displacement; inhibition, % at 7.9 µM; 290,000 tested, 0.17% active; AID 1845, 2009; in the data active = inhibition above about 37%;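 also: 0% = vehicle and 100% = reference compound; higher means more ethidium bromide displaced from hairpin DNA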
# The depositor's hits bear a star; i = inactive; nt = no result given.
SMILES,SR-BI DiI inh,Kir21 block,TMEM16A inh,TMEM16A act,SR-BI uptake up,FID counter
CCOc1ccccc1NC(=O)c1csc(C)c1C,81.3*,0.68,i,i,-81.3,-22.6
O=c1c2ccccc2oc2cc(OCc3cccc(F)c3)cc(O)c12,-0.5,0.56,i,i,0.5,5.2
CCOC(=O)c1c(NC(=O)CSc2nc3ccc(C)cc3[nH]2)sc2c1CC(C)(C)NC2(C)C,46.6,-4.79*,i,i,-46.6,nt
COc1ccc(-n2nc3c(c2NC(=O)c2ccc(S(=O)(=O)N4CCOCC4)cc2)CS(=O)C3)cc1 (configuration not stated),-68.3,-0.94,i,i,68.3*,-17.4
O=C(c1ccc(NS(=O)(=O)c2ccc3[nH]c(=O)[nH]c3c2)cc1)N1CCN(c2ccccc2)CC1,-3.9,nt,nt,i,3.9,nt
Cc1cnc(NC(=O)C2CC(=O)N(c3cccc(Cl)c3)C2)s1 (configuration not stated),-22.1,-0.31,i,i,22.1,-10.6
COc1ccc(CCNc2ncnc3[nH]ncc23)cc1OC,13.4,1.65,i,i,-13.5,-2.2
CCn1c(CNC(=O)c2cccc(C)c2)nnc1SCC(=O)N1CCOCC1,19.8,-0.03,i,i,nt,-12.8
Cn1c(CNC(=O)CNS(=O)(=O)c2ccc(Cl)cc2)cc(=O)n(C)c1=O,-24.7,1.08,i,i,24.7,-10.6
OCCNc1ncnc2c1c(-c1ccccc1)c(-c1ccccc1)n2Cc1ccco1,-14.5,0.61,i,i,14.5,-32.9
O=C(NCCOc1ccccc1)c1ccccc1Cl,-4.1,1.28,i,i,4.1,-4.7
CC(C)C1Oc2ccccc2N(CC(=O)N(Cc2ccccn2)C2CC2)C1=O (configuration not stated),-369.4,-0.61,i,i,369.4*,-32.6
COc1ccc(NC(=O)N2CCCCCC2)cc1OC,-19.8,-0.05,i,i,19.8,-3.6
C=CCOc1c(Br)cc(/C=N/O)cc1OCC,23.9,-6.02*,i,i,-23.9,1.9
COc1ccc(CC(=O)Oc2cc(C)ccc2C)cc1,-6.2,-0.35,i,i,6.2,-24.0
CC(NC(=O)C1CCCN1S(=O)(=O)c1cccc2nsnc12)c1ccccc1 (configuration not stated),-18.9,-0.46,i,i,18.9,-16.9
Cc1cn([C@H]2C[C@H](O)[C@@H](CCC(=O)NCCN3CCCCC3)O2)c(=O)[nH]c1=O,1.4,nt,nt,nt,-1.4,nt
COc1cc(/C=N/NC(=O)CC2(C)OCCCO2)ccc1OCc1ccccc1,23.3,-0.76,i,i,-23.3,-28.1
C=CCNc1nc(C(=O)OCC)nc2ccccc12,-1.1,0.97,100*,i,1.1,-0.9
Cc1ccc(NC(=O)CCNC(=O)c2ccccc2Cl)cc1S(=O)(=O)N1CCCCCC1,27.7,nt,nt,i,-27.7,nt
CCOc1ccc2c(c1)c(C(C)=O)c(C)n2-c1ccccc1,73.7*,0.86,i,i,-73.7,-23.9
CN(C)S(=O)(=O)c1ccc(N2CCCC2)c(C(=O)Nc2nc3ccccc3s2)c1,-13.8,-2.47,i,i,13.9,-18.6
O=C(N/N=C/c1cc(Br)ccc1O)c1ccncc1,120.3*,1.66,i,i,-120.3,-2.1
O=C1Nc2ccc(Br)cc2C12NNc1ccccc1O2 (configuration not stated),90.3*,0.09,i,i,-90.3,27.5
O=C(c1ccccc1)c1coc2ccc(O)c(CN3CCOCC3)c12,nt,-6.28*,i,i,nt,1.6
SMILES,SR-BI DiI inh,Kir21 block,TMEM16A inh,TMEM16A act,SR-BI uptake up,FID counter
CN1c2ccccc2C(C)(C)[C@]12C=Cc1cc(O)ccc1O2,40.4,-5.86*,i,i,-40.4,-2.2
Cn1nc(C(=O)OCC(=O)Nc2ccccc2OC(F)F)c2ccccc2c1=O,-2.7,nt,nt,i,2.7,nt
COc1ccc(-c2cc(=O)oc3c(C)c(OC(C)C(=O)NCc4ccccn4)ccc23)cc1 (configuration not stated),76.7*,0.15,i,i,-76.7,-38.1
O=S(=O)(c1cccs1)N1CCN(CCOc2ccc(Cl)cc2)CC1,-18.2,nt,nt,i,18.2,nt
O=C(Cn1cnc2scc(-c3ccccc3)c2c1=O)N1CCOCC1,-20.5,0.22,i,i,20.5,-1.8
Cc1ccc(C(=O)NCC(=O)OCC(=O)c2ccccc2)s1,-11.7,nt,nt,i,11.7,nt
O=C(CNS(=O)(=O)c1cccs1)NCCc1ccc(Cl)cc1,nt,0.71,i,i,nt,-7.0
N=c1c2c(-c3ccccc3)c(-c3ccccc3)n(Cc3ccco3)c2ncn1CCCn1ccnc1,-1.1,-7.65*,i,i,1.1,30.0
Cc1ccc(SCCNC(=O)/C=C/c2ccccc2Cl)cc1,-1.0,0.48,25*,i,1.0,-14.7
CC1CN(C(=O)NCc2ccccc2)c2cc(Cl)ccc2O1 (configuration not stated),19.8,-0.41,i,i,-19.8,-18.8
CC(C)(C)C(=O)Oc1cccc(Nc2ncnc3ccccc23)c1,9.4,-3.9,25*,i,-9.4,-20.1
CCCCCCCCNC(C)C(O)c1ccc(SC(C)C)cc1 (configuration not stated),29.5,-2.92,25*,i,-29.5,6.5
CC(=O)Cn1c(=O)oc2ccccc21,-113.5,0.64,i,i,113.5*,-2.0
COc1ccc(C(=O)NOCc2ccccc2)cc1,4.7,-0.8,i,i,-4.7,nt
C/C(=N/Nc1ccc(C(=O)c2c(C)cc3ccccn23)cc1[N+](=O)[O-])c1ccc(O)cc1,100.8*,nt,nt,i,-100.8,nt
COc1ccccc1/C=C/C(=O)OC(C)CN1CCCCC1 (configuration not stated),-3.8,-0.65,i,i,3.8,8.3
CC1C(=O)C(C)C(c2cc(Br)ccc2O)NC1c1cc(Br)ccc1O (configuration not stated),82.6*,nt,nt,i,-82.6,nt
CCOC(=O)c1c(C)nc2ccccc2c1-c1ccccc1,-12.7,-5.93*,i,i,12.7,-21.4
